Reference: ChEMBL document CHEMBL1144742, “Mithramycin analogues generated by combinatorial biosynthesis show improved bioactivity” (2008)

Experiments:
MCF7 = assay: Induction of apoptosis in estrogen receptor positive human MCF7 cells at 15 uM after 24 hrs by TUNEL assay; type: functional
In short: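 ER-positive MCF-7 breast cancer cells, exposed 24 h at 15 μM. Apoptotic cells scored by TUNEL labelling and confocal microscopy, expressed as percent TUNEL-positive, normalized against untreated baseline. Mean ± standard error from three independent experiments.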

MDA-MB-231 = assay: Induction of apoptosis in estrogen receptor negative human MDA231 cells at 20 uM after 24 hrs by TUNEL assay; type: functional
In short: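 ER-negative MDA-231 breast cancer cells, treated 24 h at 20 μM. Apoptosis read by TUNEL staining with confocal microscopy as percent TUNEL-positive cells. Baseline apoptosis of untreated cells used for normalization. Mean ± standard error of three independent experiments.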

| Compound | Activity (MCF7) | Activity (MDA-MB-231) |
| --- | --- | --- |
| CO[C@H](C(=O)[C@@H](O)[C@@H](C)O)[C@@H]1Cc2cc3cc(O[C@H]4C[C@@H](O[C@H]5C[C@@H](O)[C@H](O)[C@@H](C)O5)[C@H](O)[C@@H](C)O4)c(C)c(O)c3c(O)c2C(=O)[C@H]1O[C@H]1C[C@@H](O[C@H]2C[C@@H](O[C@H]3C[C@](C)(O)[C@H](O)[C@@H](C)O3)[C@@H](O)[C@H](C)O2)[C@H](O)[C@@H](C)O1 | 3.9% | 6.46% |
| CO[C@H](C(=O)[C@@H](O)[C@@H](C)O)[C@@H]1Cc2cc3cc(O[C@H]4C[C@@H](O)[C@H](O)[C@@H](C)O4)c(C)c(O)c3c(O)c2C(=O)[C@H]1O[C@H]1C[C@@H](O[C@H]2C[C@@H](O[C@H]3C[C@](C)(O)[C@H](O)[C@@H](C)O3)[C@@H](O)[C@@H](C)O2)[C@H](O)[C@@H](C)O1 | 26.3% | 12.6% |
| CO[C@H](C(=O)[C@@H](O)[C@@H](C)O)[C@@H]1Cc2cc3cc(O[C@H]4C[C@@H](O[C@H]5C[C@@H](O)[C@H](O)[C@@H](C)O5)[C@H](O)[C@@H](C)O4)c(C)c(O)c3c(O)c2C(=O)[C@H]1O[C@H]1C[C@@H](O[C@H]2C[C@](C)(O)[C@H](O)[C@@H](C)O2)[C@H](O)[C@@H](C)O1 | 50.3% | 7.29% |
| CO[C@H](C(=O)[C@@H](O)[C@@H](C)O)[C@@H]1Cc2cc3cc(O[C@H]4C[C@@H](O[C@H]5C[C@@H](O)[C@H](O)[C@@H](C)O5)[C@H](O)[C@@H](C)O4)c(C)c(O)c3c(O)c2C(=O)[C@H]1O[C@H]1C[C@@H](O[C@H]2C[C@@H](O[C@H]3C[C@H](O)[C@H](O)[C@@H](C)O3)[C@@H](O)[C@@H](C)O2)[C@H](O)[C@@H](C)O1 | 64.8% | 63.6% |
